Screening results as filed in PubChem BioAssay.
ARNT-TACC3 inh – disruptors of ARNT/TACC3 protein interaction, primary screen, biochemical, AlphaScreen, single concentration; Transforming acidic coiled-coil-containing protein 3 (Homo sapiens), Q9Y6A5; 0.66% of 390,000 active; inhibition, % at 9.99 µM; AlphaScreen His-ARNT PAS-B/GST-TACC3 binding, luminescence; TACC3 fragment carries E629A point mutation;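 active = mean inhibition of replicates at least 50% and at least half of replicates each reaching 50%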;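 also: 0% = complete ARNT plus TACC3 wells and 100% = ARNT alone without TACC3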
T cruzi repl – inhibitors of intracellular T. cruzi growth, primary screen, luminescence, NIH3T3 host cells; T. cruzi beta-gal in NIH3T3, 90 h; inhibition, % (no concentration beside the values); 1.4% of 300,000 active;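 active = mean inhibition across valid replicates above about 55%, limit read from the data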;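 also: signal also drops with host cell toxicity which is not excluded here; 0% = plate median of DMSO wells and 100% = zero luminescence signal; higher percent means less beta-gal luminescence so fewer parasites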
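System – NIH/3T3 host cells with β-galactosidase reporter T. cruzi · Doses – single 50 nL compound addition per well in DMSO · Reagent – 5000 T. cruzi trypomastigotes/well · Medium – Low-serum DMEM with 2% FBS · Timing – ≥90 h infection period, 3 h prior cell attachment · Evaluation – parasite load inhibition, % · Technique – GalScreen luminescence, 60 min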
HIF activator – HIF pathway transcriptional activators, primary screen, cell-based, U2OS HRE-luciferase, luminescence; U2OS HRE-luciferase reporter; normalized: DMSO 0%, desferrioxamine 100%; activation, % at 7.5 µM (by protocol); 0.32% of 300,000 active; AID 1910, 2009;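 active = mean activation of at least 10% of the iron chelator positive control signal, with at least half of replicates also reaching 10%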
AI-2 QS mod – Vibrio harveyi AI-2 quorum sensing modulators, primary screen, JMH597 strain, luminescence/OD600 ratio; 0.4% of 300,000 active; Vibrio harveyi JMH597 AI-2 luminescence/OD600 ratio, 9 h; hits give low values; strain lacks LuxN and CqsS sensors; 0 = neutral-control median; activity change, % at 7.5 µM; in the data active = activity change below about -75%, passing the limit was not always enough;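 also: luminescence divided by OD600 gain over 9 h not by final OD600 alone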
AlphaScreen ctr – AlphaScreen signal interference compounds, dose response, artefact control for ARNT-TACC3 interaction inhibitor project, biochemical, luminescence, cherry-pick; shares compounds with ARNT-TACC3 inh; His-ARNT PASB-GST AlphaScreen artifact counter-screen; AC50, µM (doses to about 68 µM), for inactives: top-dose activity change, negative = signal decrease; 50% of 1,200 active; AID 651705, 2012;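 active = every separate test run was called active for a drop in luminescence, with AC50 within twice the top valid dose, actives reach about 71 µM in these data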
Active calls of the source: *; · = no result given; [ ] = remark or other dose. The list is not random: actives were taken first. Their share in the collection is about 2%.

SMILES	ARNT-TACC3 inh	T cruzi repl	HIF activator	AI-2 QS mod	AlphaScreen ctr
Cc1ccc(CNc2nc(-c3ccccn3)nnc2-c2ccccc2)cc1	·	·	·	·	1.46µM*
Cc1ccccc1NC(=O)CSc1nnc(-c2ccco2)c(-c2ccco2)n1	4.0	7.1	-0.1	9.8	·
O=C(CSc1n[nH]c(=O)[nH]c1=O)N/N=C/c1ccccc1O	52.5*	-10.2	0.3	19.8	-26.5%
C[C@H](CO)N1C[C@H](C)[C@@H](CN(C)S(=O)(=O)c2ccc(F)cc2)Oc2ccc(NS(=O)(=O)c3cn(C)cn3)cc2C1=O	-3.2	·	·	·	·
Cc1ccc(C)c(S(=O)(=O)c2c(C)cc(C)nc2Cl)c1	-7.1	53.6	-0.2	20.0	·
CC(C)(C)CCNc1nc(-c2ccccn2)nnc1-c1ccccc1	·	·	·	·	2.23µM*
COc1ccc([Si](C)(C)[C@H]2[C@H](CCO)O[C@@]3(C(=O)N4c5c(cc(OC)cc53)C(C)=CC4(C)C)[C@@H]2C)cc1	41.5	·	·	·	·
Cc1csc(NC(=O)CSc2ccc(-c3ccccn3)nn2)n1	60.7*	5.7	1.9	40.5	16.1µM*
c1ccc(-c2ccc(SCc3cccnc3)nn2)nc1	57.6*	-6.5	3.3	-8.0	14µM*
COc1cccc(CNCc2ccccn2)c1OC	61.5*	-22.3	-30.6	25.0	-4.7%
Cc1ccc(-c2nc(NCCN3CCOCC3)c3ccccc3n2)cc1	5.7	22.6	0.1	11.6	·
Oc1ccc2ccccc2c1N=Nc1ccccc1F	6.1	-3.2	0.9	17.8	·
CC(=O)c1cccc(NC(=O)N2CCCC2C(=O)NCc2ccccc2)c1 (stereo not given)	21.5*	1.9	0.0	5.9	6.7%
C/C=C/c1ccc([C@H]2[C@@H](CO)N(Cc3ccccn3)[C@H]2CNC(=O)CC)cc1	41.4*	·	·	·	-23.3%[42 µM]
Nc1nc(-c2ccccc2)cn1/N=C/c1ccccc1	3.6	31.6	1.7	50.5	·
O=C(O)c1cc2c(cn1)[nH]c1ccccc12	75.5*	-6.0	-17.0	37.3	9.73µM*
CC(O)CNc1ncnc2nc[nH]c12 (stereo not given)	-21.6	0.4	-0.2	6.7	·
